Among the data in ChEMBL document CHEMBL1123281, “Synthesis and rat lens aldose reductase inhibitory activity of some benzopyran-2-ones” (J Med Chem, 1986) are IC50 and inhibition values, retold here.

For test [1], the target named is T1, Aldo-keto reductase family 1 member B1 (Rattus norvegicus, UniProt P07943). In words: Compound was tested for inhibitory concentration against rat lens aldose reductase (noncompetitive inhibition type). The method, boiled down: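 Crude supernatant from 50 rat lenses homogenized in distilled water, centrifuged 10 000 rpm, 10 min, 0–5 °C. Read-out was NADPH decrease at 340 nm over 5 min in 0.1 M phosphate pH 6.2, 0.104 mM NADPH, 10 mM DL-glyceraldehyde. IC50 came from least-squares log dose–response fits, using ≥4 concentrations ×4 replicates. Inhibition type was read from double-reciprocal plots with 0.0625–1.0 mM substrate.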

In test [2] the target is T1, Aldo-keto reductase family 1 member B1. Nature of the test: Compound was tested for inhibitory concentration against rat lens aldose reductase (uncompetitive inhibition type).
Test [3] concerns the target Aldo-keto reductase family 1 member B1 (Rattus norvegicus) (UniProt P07943). Nature of the test: Compound was tested for percent inhibition at 10 e-4 M against rat lens aldose reductase. The method, boiled down: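 Single-concentration screen at 100 μM against crude rat lens supernatant. The reaction mix was 0.1 M phosphate pH 6.2, 0.104 mM NADPH and 10 mM DL-glyceraldehyde, started with substrate. NADPH loss was followed at 340 nm for 5 min, with inhibitor included in the blanks. Percent inhibition compares the rate with a substrate-only control. Final Me2SO was ≤1%.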

Usually IC50 stands for the point on the concentration scale where inhibition reaches its midpoint. A higher IC50 goes with weaker potency. By inhibition is commonly meant the relative decrease from the control value, in per cent.

With `CC(=O)Oc1ccc2c(CC(=O)O)cc(=O)oc2c1`, the IC50 in test [1] was 61 µM.

As for `O=C(O)Cc1cc(=O)oc2ccc3ccccc3c12`, the IC50 in test [2] worked out at 20 nM. On to `Cc1cc(=O)oc2cc(O)cc(O)c12` [5,7-DIHYDROXY-4-METHYLCOUMARIN], for which, in test [1], the IC50 was determined as 17 µM. As to `CCc1ccc2c(C)cc(=O)oc2c1`, the inhibition in test [3] is 16%. Same read-out and setting: under `Cc1cc(=O)oc2ccc(O)cc12` stands 22%.

`O=C(O)Cc1cc(=O)oc2ccccc12`: the IC50 in test [2] worked out at 600 nM.

Consider `NC(=O)Cc1cc(=O)oc2cc(O)ccc12`, for which the IC50 in test [2] is 10000 nM.

In test [2], `CCc1ccc2c(CC(=O)O)cc(=O)oc2c1` registered an IC50 of 240 nM. Still for that read-out and setting: next, `O=C(O)Cc1cc(=O)oc2cc(Cl)ccc12`: 560 nM. `COc1ccc2c(CCC(=O)O)cc(=O)oc2c1` gave an IC50 in test [1] of 2.1 µM. On to `COc1ccc2c(C)cc(=O)oc2c1`, for which the inhibition in test [3] was 21%. `CC(=O)Oc1ccc2c(C)cc(=O)oc2c1` returned an inhibition in test [3] of 13%.

In turn, `COc1ccc2c(C(=O)O)cc(=O)oc2c1` displayed an IC50 in test [2] of 11000 nM. As for `O=C(O)Cc1cc(=O)oc2cc(O)cc(O)c12`, in test [1], the IC50 stood at 0.26 µM. As for `Cc1cc(=O)oc2cc(O)ccc12` [HYMECROMONE], the IC50 in test [1] was found to be 62 µM. The same measure, in the same setting: next, `O=C(O)Cc1cc(=O)oc2cc(O)ccc12`: 0.15 µM; `O=C(O)Cc1cccc2ccccc12`: 32 µM.

In turn, `COC(=O)Cc1cc(=O)oc2cc(O)ccc12` displayed an IC50 in test [2] of 38000 nM. Same read-out and setting: next, `COc1ccc2c(/C=C/C(=O)O)cc(=O)oc2c1`: 4400 nM; `Cc1cc(=O)oc2c(O)c(O)ccc12` [4-METHYLDAPHNETIN]: 10000 nM. With `COc1ccc2c(CC(=O)O)cc(=O)oc2c1`, the IC50 in test [1] amounted to 0.37 µM. This counts as sub-micromolar. The molecule `Cc1cc(=O)oc2cc(Cl)ccc12` displayed an inhibition in test [3] of 10%. Regarding `O=C(O)Cc1cc(=O)oc2c1ccc1ccccc12`, in test [2], the IC50 is 140 nM. As to `Cc1cc(=O)oc2ccccc12`, the inhibition in test [3] is 19%.
